Key:
[1] = Tested in vitro for Half- life period of the compound; type: ADME
L1210 [2] = assay: Tested for Mean survival days against mouse leukemia L1210 cells; type: functional
Method in brief: (§1)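 Male BDF1 hybrid mice inoculated ip with 10⁶ L1210 lymphoid leukemia cells; compounds dissolved in distilled water, given ip once daily for 3 days starting 24 h after implantation (day 1). %ILS = 100(T/C−1) versus untreated tumor-bearing controls, counting 60-day survivors; 60-day survivors tallied per treated group.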

L1210 [3] = assay: Tested for Maximal effective dose against mouse leukemia L1210 cells; type: functional
Method in brief: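 Male BDF1 hybrid mice inoculated ip with 10⁶ L1210 lymphoid leukemia cells; compounds in distilled water given ip once daily for 3 days starting 24 h after implantation (day 1). Percent ILS = 100(T/C-1) versus untreated tumor-bearing controls, counting 60-day survivors. Maximal effective dose recorded.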

L1210 [4] = assay: Tested for ratio of maximal effective dose/the dose which gives 30% ILS against mouse leukemia L1210 cells; type: cell-based
Method in brief: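 In the L1210 model (male BDF1 mice, 10⁶ cells ip, ip dosing in distilled water once daily on days 1–3), therapeutic index is the maximal effective dose divided by the dose giving 30% ILS. ILS = 100(T/C-1), 60-day survivors included.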

L1210 [5] = assay: Tested for Number of 60 days survivors per 5 treated mice against mouse leukemia L1210 cells; type: functional; method in brief: as §1
L1210 [6] = assay: Tested for Percent increase in life span against mouse leukemia L1210 cells; type: functional; method in brief: as §1
[7] = Tested for the toxicity after ip administration in SLC-BDF1 male mice; type: organism-based; settings: SLC-BDF1, mouse, in vivo
Method in brief: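 SLC-BDF1 male mice, 5 weeks old, six per group, single intraperitoneal injection; deaths observed for 21 days; LD50 with 95% fiducial limits by the Litchfield-Wilcoxon method.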

[8] = Tested for the toxicity after iv administration in SLC-BDF1 male mice; type: organism-based; settings: SLC-BDF1, mouse, in vivo
Method in brief: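 SLC-BDF1 male mice, 5 weeks old, six per group, single intravenous injection; deaths observed for 21 days; LD50 with 95% fiducial limits by the Litchfield-Wilcoxon method.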

Row | SMILES | half-life [1] [min] | Mean survival days (L1210 [2]) | maximal effective dose (L1210 [3]) [mg/kg/day] | Therapeutic index (L1210 [4]) | Survivors (L1210 [5]) | ILS (L1210 [6]) [%] | LD50 [7] [mg/kg] | LD50 [8] [mg/kg]
1 | CSCCC(NC(=O)N(CCCl)N=O)C(N)=O (centres undefined) | 38.1 | 27.2 | 16 | 5.9 | 0 | 277.8 |  | 
2 | NC(=O)C(Cc1ccc(O)cc1)NC(=O)N(CCCl)N=O (centres undefined) |  | >35.4 | 16 | 10 | 2 | >342.5 |  | 
3 | NC(=O)CNC(=O)N(CCCl)N=O | 44 | >60 | 16 | 36.4 | 5 | >679.2 | 21.2 | 22.4
4 | CC(NC(=O)N(CCCl)N=O)C(N)=O (centres undefined) | 37 | >60 | 8 | 14.3 | 5 | >710.8 |  | 
5 | NC(=O)C(CO)NC(=O)N(CCCl)N=O (centres undefined) | 19.8 | >60 | 8 | 40 | 5 | >757.1 |  | 
6 | NC(=O)CC(NC(=O)N(CCCl)N=O)C(N)=O (centres undefined) | 32.1 | >42.8 | 8 | 15.7 | 2 | >494.4 |  | 
7 | NC(=O)CCNC(=O)N(CCCl)N=O | 61 | >60 | 16 | 15.2 | 5 | >733.3 |  | 
8 | CC(C)CC(NC(=O)N(CCCl)N=O)C(N)=O (centres undefined) | 48.3 | >60 | 24 | 11.4 | 5 | >757.1 |  | 
9 | CN(CC(N)=O)C(=O)N(CCCl)N=O [SARCNU] | 330 | >60 | 225 | 15.5 | 5 | >710 | 392 | 427
10 | NC(=O)C1CCCN1C(=O)N(CCCl)N=O (centres undefined) | 295 | >25.2 | 64 | 5.6 | 1 | >250 | 220 | 195
11 | CC(C)C(NC(=O)N(CCCl)N=O)C(N)=O (centres undefined) | 44.5 | >60 | 8 | 15.7 | 5 | >757.1 |  | 
12 | NC(=O)C(Cc1ccccc1)NC(=O)N(CCCl)N=O (centres undefined) | 49.9 | >38.2 | 32 | 3.8 | 1 | >445.7 |  | 
13 | CC(O)C(NC(=O)N(CCCl)N=O)C(N)=O (centres undefined) | 23.3 | >60 | 8 | 40 | 5 | >757.1 |  | 
14 | NC(=O)CCCNC(=O)N(CCCl)N=O | 72.5 | >60 | 16 | 7.3 | 5 | >733.3 |  | 
